# Screens (PubChem BioAssay)
# The list is not random: actives were taken first. Their share in the collection is about 1.6%.
# GSTO1 counter: GSTO1 inhibition, counter-screen for RBBP9 inhibitors. recombinant GSTO1, activity-based probe fluorescence polarization. inhibition, % at 5.96 µM. 300,000 tested, 1.1% active. AID 1974;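 active means inhibition above the campaign mean inhibition plus 3 SD, cut at about 35% in these data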;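 further: 0% = GSTO1-1 with DMSO and 100% = wells lacking GSTO1-1 enzyme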
# Fh CTSL1 inh: blocks F. hepatica cathepsin L1 in PFM18AAP counter-screen. recombinant F. hepatica cathepsin L1, Z-Leu-Arg-MCA fluorescence. inhibition, % at 5.96 µM. 300,000 tested, 0.49% active. AID 1906;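 active means inhibition above the mean of all tested compounds plus 3 SD, set per screening campaign, cut at about 17% in these data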;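 further: 0% = plate median of test compound wells and 100% = 1 µM Z-Phe-Ala-diazomethylketone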
# TDP2 inh: blocks human TDP2 phosphodiesterase activity; O95551; inhibition, % at 12.8 µM; recombinant TDP2, T5PNP hydrolysis, p-nitrophenol absorbance 415 nm; 370,000 tested, 0.34% active;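 active means inhibition above the mean of all tested compounds plus 3 SD, set per campaign, cut at about 25% in these data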;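 further: 0% = DMSO with enzyme and 100% = buffer with substrate but no TDP2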
# Target sequence (O95551 whole entry, looked up): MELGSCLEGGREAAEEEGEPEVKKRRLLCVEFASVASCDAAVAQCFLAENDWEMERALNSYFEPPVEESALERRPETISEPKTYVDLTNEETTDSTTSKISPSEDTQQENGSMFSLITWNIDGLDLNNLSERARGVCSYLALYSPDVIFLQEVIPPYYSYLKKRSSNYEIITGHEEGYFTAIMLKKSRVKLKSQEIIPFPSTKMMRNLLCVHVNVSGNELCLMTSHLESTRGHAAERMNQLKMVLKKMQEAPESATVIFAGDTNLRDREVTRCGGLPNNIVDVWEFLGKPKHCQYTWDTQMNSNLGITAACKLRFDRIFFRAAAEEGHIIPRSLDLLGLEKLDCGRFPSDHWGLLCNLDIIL
#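 System – recombinant human TDP2 · Amount – 120 nM TDP2 per well · Buffer or medium – Mg2+-containing Tris-HCl buffer, pH 7.5 · Reagent – T5PNP substrate, 5 mM · Dosing – 12.8 µM single point, 1% DMSO · Incubation – 2 h at 37 °C · Measured by – epi absorbance · Read-out basis – percent inhibition · Benchmarks – high control without enzyme, low control DMSO plus TDP2 · Repeats – singlicate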
# UCH37 inh: blocks the human deubiquitinase UCH37; 330,000 tested, 0.33% active; AID 588478; purified proteasome/UCH37, Ub-AMC cleavage fluorescence; inhibition, % (no concentration beside the values); Q9Y5K5;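 active means mean inhibition over replicate wells above about 20%, limit read from the data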;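 further: 0% = compound-free wells with enzyme and 100% = wells lacking proteasome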
# Target sequence (Q9Y5K5 whole entry, looked up): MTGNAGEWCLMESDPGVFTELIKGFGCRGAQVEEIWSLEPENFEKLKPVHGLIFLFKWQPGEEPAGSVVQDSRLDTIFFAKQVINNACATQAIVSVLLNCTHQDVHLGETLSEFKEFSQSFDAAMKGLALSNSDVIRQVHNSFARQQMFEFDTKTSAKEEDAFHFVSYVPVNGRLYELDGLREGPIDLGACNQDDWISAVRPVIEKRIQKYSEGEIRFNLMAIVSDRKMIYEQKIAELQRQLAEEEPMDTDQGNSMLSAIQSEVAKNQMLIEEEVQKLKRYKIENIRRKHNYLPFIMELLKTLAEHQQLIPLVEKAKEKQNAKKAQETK
#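 Reagent: Ub-AMC substrate; assay system: Proteasome-associated human UCH37 deubiquitinase; controls: no-proteasome and no-compound wells; read-out: % inhibition of Ub-AMC cleavage fluorescence; timing: 30 min preincubation with enzyme, 25 min cleavage at room temperature; signal: AMC fluorescence from Ub-AMC cleavage, excitation 355 nm, emission 460 nm; buffer or medium: Tris-HCl pH 7.4 plus ovalbumin, ATP-MgCl2, DTT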
# PAD4 inh: PAD4 (human) enzyme inhibition; Q9UM07; recombinant PAD4, RCA probe fluorescence polarization; inhibition, % at 6.36 µM; 330,000 tested, 0.41% active;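 active means percent inhibition above a cutoff equal to the mean of all tested compounds plus 3 SD, cut at about 15% in these data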;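 further: 0% = PAD4 with RCA probe and DMSO and 100% = probe without PAD4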
# HKDC1 inh: blocks human hexokinase HKDC1 activity; Q2TB90; recombinant HKDC1, G6PDH/diaphorase resazurin coupled fluorescence; inhibition, % at 20 µM; 340,000 tested, 0.16% active;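 active means inhibition above about 35% when tested at 20 µM, limit read from the data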;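 further: plate controls were DMSO wells with enzyme for no effect and DMSO wells lacking enzyme for full effect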
#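 Test system: Recombinant HKDC1 (HK5) hexokinase enzyme, produced in-house | Input: HKDC1 at 5 µg/mL | Buffer or medium: Tris pH 8.0 buffer with MgCl2, Tween-20, BSA, BME | Schedule: 90 min reaction incubation at room temperature, dark | Technique: Resazurin-to-resorufin fluorescence via G6PDH and diaphorase coupling, 525/613 nm | Controls: DMSO wells with and without enzyme mix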
# TDP2 inh conf: confirmation of human TDP2 inhibitors; shares compounds with TDP2 inh; recombinant human TDP2, absorbance read-out; inhibition, % at 12.8 µM; 1,100 tested, 22% active; AID 743263; in the data active means inhibition above about 25%;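 further: 0% = vehicle with enzyme and 100% = no enzyme buffer only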
# * hit, by the source's call; . = not tested or not shown.
SMILES,GSTO1 counter,Fh CTSL1 inh,TDP2 inh,UCH37 inh,PAD4 inh,HKDC1 inh,TDP2 inh conf
CCOc1cc(C=NNC(=O)c2cc(C)[nH]n2)ccc1OC(=O)c1ccc([N+](=O)[O-])cc1,.,.,.,-4,.,.,.
O=C(NN=Cc1ccncc1)c1ccc(Cl)s1,.,.,.,7,.,.,.
COCC(=O)N/N=C/c1c(C)[nH]n(-c2ccccc2)c1=O,27,2,32*,.,-10,-13,2
CC(=O)N1CCc2[nH]c3ccccc3c2C1,-5,2,1,1,-2,-5,.
Cc1ccc(CNC(=O)CN(C(=O)C2(C)CC(=O)N=C3C=CC=CN32)c2cc(C)ccc2C)cc1 (centres undefined),0,-1,26*,-473,-2,2,6
Cc1cc(O)c2c(c1)C(=O)c1cccc(O)c1C2=O,.,.,11,.,.,.,.
Cc1nn(CCC#N)c(N)c1C1(O)C(=O)Nc2c(Cl)cc(Cl)cc21 (centres undefined),31,-8,26*,2,-2,1,4
COc1ccccc1C1CC(c2cccs2)=NN1C(=O)CCC(=O)O (centres undefined),-1,-1,-23,-7,-8,-4,.
COCCNCCCCOc1ccccc1-c1ccccc1,2,-5,-4,4,-6,-13,.
Cc1ccc(NC(=O)CSCc2cc(=O)n3ccsc3n2)c(C)c1,2,-1,33*,1,-3,0,6
N/C(=N\N=Cc1ccco1)SC1CC(=O)N(c2ccccc2)C1=O (centres undefined),.,.,.,7,.,.,.
CC(C)NC(=O)C(=O)Nc1cc2c3c(c1)C(C)C(=O)N3CCC2 (centres undefined),9,-4,34*,2,1,-7,-4
CCC(C)N1CC(C(=O)O)CC1=O (centres undefined),6,7,3,2,-4,-17,.
O=C(NN=Cc1ccccc1F)c1ccc(-c2ccccc2)cc1,.,.,.,5,.,.,.
CC(C)(C)NC(=O)C(=O)NC(=O)c1c(F)cccc1Cl,1,0,43*,4,-2,-7,-5
CCOc1cc(/C=C\c2nc(O)c([N+](=O)[O-])c(=O)[nH]2)ccc1OC(C)C,-5,-3,25*,16,0,5,2
O=C1C(=O)c2cccnc2-c2ncccc21,.,.,104*,.,.,.,89*
Cc1cccc(/C=N/NC(=O)C(C)Nc2cccc3ccccc23)n1 (centres undefined),3,0,67*,.,3,0,24
NS(=O)(=O)c1ccc(CCNCC(=O)NCc2ccccc2Cl)cc1,-3,-5,27*,3,14,-1,1
CCC(C)N1CCN(S(=O)(=O)c2ccc3ccccc3c2)CC1 (centres undefined),-3,0,32*,0,-2,-3,6
CCOC(=O)CC(C)=NNc1ccc([N+](=O)[O-])cc1[N+](=O)[O-],.,.,.,8,.,.,.
C=CCn1c(COc2ccc(Cl)cc2)nnc1SCC(=O)NN=Cc1cccc(O)c1,.,.,.,-2,.,.,.
Cc1ccc(C=NNC(=O)C(NC(=O)c2ccccc2)c2n[nH]c(=O)c3ccccc23)cc1 (centres undefined),.,.,.,0,.,.,.
Cc1cc2oc(C(=O)NCCc3ccc(S(N)(=O)=O)cc3)c(C)c2cc1C,-29,4,30*,-2,-8,-7,3
COc1cc(-c2ccccc2)nc(N)n1,-10,-4,.,4,0,4,.
SMILES,GSTO1 counter,Fh CTSL1 inh,TDP2 inh,UCH37 inh,PAD4 inh,HKDC1 inh,TDP2 inh conf
CCN(C(=O)COC(=O)c1[nH]c(=O)[nH]c(=O)c1N)c1ccccc1,8,4,30*,-20,-6,-4,0
O=C1C(NS(=O)(=O)c2cccs2)=C(N2CCOCC2)C(=O)c2ccccc21,7,1,12,9,-10,12,.
CC(=NNc1nc(C)cc(-c2ccccc2)n1)c1ccc(F)cc1,.,.,.,3,.,.,.
Cc1ccc(CN2CCNC(=O)C2CC(=O)NC2CCCCCC2)cc1 (centres undefined),-2,7,11,1,-1,-1,.
CCOc1ccc(CN2CCC(C(=O)N3CCN(c4ccccc4F)CC3)CC2)cc1OC,-8,0,34*,4,-2,-5,0
Cn1c(=O)c2c(-c3ccccc3)n(-c3ccc(N)cc3)cc2n(C)c1=O,.,.,58*,.,.,.,27*
COc1c2c(cc3c1C(CC(O)Cc1ccccc1)N(C)CC3)OCO2 (centres undefined),-1,-4,25*,-17,-1,3,-2
C=Cc1ccc(N=Cc2c(O)ccc3ccccc23)cc1,30,-3,-19,5,-14,21,.
COc1ccc(-c2ccc(C(c3c(C)[nH][nH]c3=O)c3c(C)[nH][nH]c3=O)o2)c([N+](=O)[O-])c1,.,.,67*,8,.,-2,6
COc1ccccc1C=NN=C(NN=Cc1ccccc1OC)NN=Cc1ccccc1OC,.,.,59*,6,.,-21,-5
COc1ccc(CNC(=O)CCCNC(=O)c2ccc(Cl)cc2)cc1OC,-1,-2,33*,0,3,5,0
CCCc1n[nH]c2c1C(=NOCC)CC(C)(C)C2,.,.,.,1,.,.,.
NC(=O)SCC(=NS(=O)(=O)c1ccccc1)Nc1ccccc1,.,.,.,3,.,.,.
O=C(COC(=O)CCc1nc2ccccc2c(=O)[nH]1)Nc1c(Cl)cccc1C(F)(F)F,5,-2,57*,-2,2,-4,6
O=C(NCc1ccc2c(c1)OCO2)C(=O)NCC1OCCN1S(=O)(=O)c1ccc(Cl)cc1 (centres undefined),-1,-4,37*,0,0,-2,1
COc1cc2c(C#N)c(N3CCCCC3)nc(N)c2c(N)n1,-2,2,10,-36,-7,16,.
Cc1ccc(-n2nc3c(=O)n(CCCC(=O)NCc4ccc(C)o4)nc(C)c3c2C)cc1,3,3,25*,0,2,-2,0
O=C(NN=Cc1ccc(N2CCOCC2)cc1)c1ccccc1OCCOc1ccccc1,.,.,.,-304,.,.,.
COC(=O)c1ccc(NCc2cc(O)ccc2O)cc1O,.,.,4,.,.,25,.
CCOC(=O)C(=NNc1ccc(C)cc1)S(=O)(=O)c1ccc(Cl)cc1,.,.,.,7,.,.,.
O=C(COc1ccc(Cl)cc1)NCCSCc1ccccc1Cl,4,-2,-8,2,0,5,.
O=C(NCc1ccc2c(c1)OCO2)C(=O)NCC1OCCN1S(=O)(=O)c1ccc(Br)cc1 (centres undefined),4,-2,-2,3,1,3,.
COc1ccc(CCN(C)C(=O)C2CCCN(C3CCN(Cc4ccccc4)CC3)C2)cc1OC (centres undefined),2,1,32*,1,-4,-2,9
COc1ccc(N(CC(=O)NN=Cc2cccs2)S(=O)(=O)c2ccccc2)cc1,.,.,.,1,.,.,.
COc1cccc(-c2c(C(=O)NN=C(C)c3ccncc3)nnn2-c2nonc2N)c1,.,.,.,2,.,.,.
